High-throughput results as filed in PubChem.
In the library only some 4.3% were active in any assay of this set; here they are far more common.
SR-BI uptake up: activators of SR-BI mediated DiI-HDL uptake, primary screen, ldlA[mSR-BI] CHO cells, DiI fluorescence | 3 h; 100 = double the neutral-control signal | activation, % at 12.5 µM | 320,000 tested, 0.096% active | AID 504775, 2011;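 active = mean replicate activation of at least 60% and every replicate at or above 60%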;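 also: 0% = median plate neutral-control signal and 100% = twice that signal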
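Test system: SR-BI-overexpressing, LDLR-lacking CHO cells; Also added: labelled HDL, 10 µg/mL; Measured by: bottom-read cell fluorescence after medium removal, ex 550/em 595 nm; Timing: 3 h uptake period with compound, 37 °C; Buffer or medium: F12, 0.5% BSA, 25 mM HEPES; Doses: single compound concentration, delivered by pin transfer.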
Hep lipid drop: inhibitors of hepatocyte lipid droplet formation, primary screen, imaging, high-throughput imaging, BODIPY stain | AML12 mouse hepatocytes, oleate lipid droplets | inhibition, % at 6.5 µM | 240,000 tested, 0.4% active | AID 1656, 2009;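 active = lipid droplet intensity inhibited by at least 50%, with more than 500 cells counted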
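Material – AML12 mouse liver cells · Also added – oleate loading, 100 µM · Compound dosing – 6.5 µM single-point dosing · Times – overnight treatment with compound plus oleate · Measured by – fluorescence imaging, 20x objective, two fields per well · Read-out – percent inhibition of filter-corrected integrated lipid droplet intensity per well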
SMARCA2 activ: SMARCA2 (BRM) function activators, primary screen, cell-based, luminescence, high throughput | AID 652017, 2013 | MG213 cells, MMTV-luciferase reporter, dexamethasone, overnight | 370,000 tested, 1% active | activation, % at 9.1 µM; in the data active = activation above about 7.8%;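 also: 0% = vehicle wells and 100% = reference activator wells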
SR-BI HDL uptake: inhibitors of SR-BI mediated HDL lipid uptake, primary screen, ldlA[mSR-BI] cells, fluorescence, single point. ldlA[mSR-BI] CHO cells, DiI-HDL uptake fluorescence, 3 h. inhibition, % at 12.5 µM. 320,000 tested, 0.96% active;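 active = mean replicate inhibition of at least 70% and a set share of replicates each scoring 70 or more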;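 also: 0% = median of neutral control wells and 100% = median of positive control wells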
Target sequence (Q61009 whole entry, looked up): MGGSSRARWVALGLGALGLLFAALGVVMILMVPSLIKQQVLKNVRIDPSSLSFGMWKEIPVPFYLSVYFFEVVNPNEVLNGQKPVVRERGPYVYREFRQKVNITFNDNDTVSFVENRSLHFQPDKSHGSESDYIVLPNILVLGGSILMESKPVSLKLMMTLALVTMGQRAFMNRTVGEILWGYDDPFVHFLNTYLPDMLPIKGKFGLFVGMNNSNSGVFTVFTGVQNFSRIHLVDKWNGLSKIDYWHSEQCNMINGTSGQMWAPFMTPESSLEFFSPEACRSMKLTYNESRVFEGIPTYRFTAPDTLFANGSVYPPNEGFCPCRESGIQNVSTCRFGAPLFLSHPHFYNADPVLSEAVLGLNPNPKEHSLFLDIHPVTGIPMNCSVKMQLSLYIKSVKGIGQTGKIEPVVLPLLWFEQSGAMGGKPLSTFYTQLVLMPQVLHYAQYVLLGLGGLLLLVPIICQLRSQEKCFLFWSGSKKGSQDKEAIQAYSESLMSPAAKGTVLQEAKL
AHR act: AHR activators, primary screen, cell-based, luminescence, luciferase reporter, human | Aryl hydrocarbon receptor (Homo sapiens), P35869 | activation, % at 5 µM | 320,000 tested, 2.5% active | AHR-responsive luciferase reporter cells; in the data active = activation above about 47%;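 also: 0% = vehicle wells and 100% = reference agonist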
Yeast superoxide: reduction of superoxide in aged yeast, primary screen, HTS; superoxide response (% of plate mean), % at 10 µM; AID 2690, 2010; S. cerevisiae aged cells, superoxide DHE fluorescence; active compounds read low; 330,000 tested, 0.18% active;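 active = superoxide response under a set limit, about three screen SD below normal, cut at about 65% in these data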;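 also: yeast aged for seven days with compound at 30 °C before DHE staining; 100% = average MFI of all compound-treated wells on the plate with controls excluded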
The depositor's hits bear a star; nt = not tested or not shown.

SMILES	SR-BI uptake up	Hep lipid drop	SMARCA2 activ	SR-BI HDL uptake	AHR act	Yeast superoxide
Cc1cc(-c2ccccc2)nc(N/N=C/c2ccccc2)n1	-72	-3	1	72*	15	106
Cc1sc2nc(-c3ccncc3)[nH]c(=O)c2c1-c1ccccc1	nt	0	nt	nt	54*	90
O=C(NC1CCCCN(Cc2cccc(Cl)c2)C1=O)c1ccccc1 (configuration not stated)	nt	nt	-2	nt	nt	nt
COc1ccc(CCn2cnn3c(=O)c4ccccc4nc3c2=O)cc1OC	nt	nt	5	nt	nt	nt
O=C(Nc1nc2ccccc2n1Cc1ccc(Cl)cc1)c1ccco1	4	nt	-1	-4	0	102
O=C(C[n+]1cccc2ccccc21)c1ccc(Br)cc1	8	-2	1	-8	65*	96
CCCc1cc(=O)oc2cc3occ(C)c3cc12	0	1	-1	0	47*	109
Oc1ccccc1/C=N/NC(=S)NC1CC2CCC1C2 (configuration not stated)	-76	6	1	76*	18	87
COc1ccc(-c2sc3cc4c(cc3c2C#CC2(N)CCCCC2)OCO4)cc1	-43	nt	2	43	66*	110
c1ccc(-c2nc3ccccc3c3nc4ccccc4n23)cc1	-6	1	5	6	52*	111
Clc1ccc(OCc2cn3cccnc3n2)c2ncccc12	nt	-1	0	nt	nt	nt
Cc1ccc(OCC(=O)Nc2cccc(S(=O)(=O)N3CCCCC3)c2)c([N+](=O)[O-])n1	-19	-2	2	19	-2	100
COC(=O)[C@@]12CCCCC3=C1N(CCC3)C(=O)[C@H]2CC(=O)NCC12CC3CC(CC(C3)C1)C2	nt	nt	-2	nt	nt	nt
CCOC(=O)c1c(C)nc2c3ccccc3ccn12	16	0	7	-16	75*	92
CC(C)OP(=O)(O)C(C)NC(=O)OCc1ccccc1 (configuration not stated)	nt	nt	-2	nt	nt	nt
O=C(c1ccccc1)n1ccc2ccc(-c3ccc4ccn(Cc5ccccc5)c4c3)cc21	nt	nt	-3	nt	nt	nt
Cc1ccccc1CN1CCCCC(NC(=O)c2ccc(-c3ccccc3)cc2)C1=O (configuration not stated)	nt	nt	-4	nt	nt	nt
N#Cc1c(Nc2ccccc2)sc(C(=O)C2CC2)c1N	-25	0	6	25	49*	87
CN(C)[C@H]1CCN(c2cccc3c2S(=O)(=O)N2CC[C@@H](C2)O3)C1	nt	nt	-2	nt	nt	nt
Oc1ccccc1Nc1nc(-c2ccccc2O)nc2ccccc12	-93	-4	2	93*	nt	106
COc1ccc(OC)c(CN2C(=O)COc3ccccc3C2c2nnnn2C2CCCC2)c1 (configuration not stated)	nt	nt	2	nt	nt	nt
C1=C(c2ccccc2)CCN(c2nc3ccccc3n3cnnc23)C1	-12	nt	2	12	79*	109
O=C(NCC(c1cccs1)N1CCOCC1)c1cc(-c2ccc(F)cc2)nc2ccccc12 (configuration not stated)	-84	-12	-2	84*	6	112
O=C(Nc1ccc2c(c1)COC2=O)c1ccc(Cl)c(Cl)c1	-72	13	5	72*	-10	120
CCC[C@H](/C=C/C(=O)OC(C)(C)C)Sc1ccc(N)cc1	nt	nt	-2	nt	nt	nt
SMILES	SR-BI uptake up	Hep lipid drop	SMARCA2 activ	SR-BI HDL uptake	AHR act	Yeast superoxide
CNC(=O)c1[nH]cnc1C(=O)Nc1cccc(Cl)c1	9	nt	2	-9	55*	118
NC(=O)CSc1nnc(-c2ccc([N+](=O)[O-])cc2)o1	11	8	0	-11	4	115
CC(C)(C)OC(=O)NCCCCCNC(=O)c1[nH]cnc1C(=O)N[C@@H](Cc1ccccc1)C(=O)OC(C)(C)C	14	nt	nt	-14	-2	103
O=C(Nc1ccccc1-c1nc2ccccc2[nH]1)c1ccc(N2C(=O)CCC2=O)cc1	-68	nt	0	68	49*	95
COc1cccc(Cn2cc(COC(=O)N(C)Cc3ccccc3)nn2)c1	nt	nt	-2	nt	nt	nt
O=C(NC(=S)NNC(=O)c1ccccc1O)c1cccnc1	-124	3	-2	124*	2	86
COc1ccc(C2=NN(C(=O)CSc3nc4ncc(Cl)cc4[nH]3)C(c3ccco3)C2)cc1 (configuration not stated)	-11	17	-2	11	47*	106
O=S(=O)(NCc1ccc(Cl)c(Cl)c1)c1cc(Cl)ccc1N1CC[C@@H](O)C1	nt	nt	-4	nt	nt	nt
O=C(CN1C(=O)c2cccnc2Oc2ccc(Cl)cc21)Nc1ccccc1F	-18	-21	5	18	18	99
COc1ccc(S[C@]2(C(=O)N3CCN(c4ncccn4)CC3)CC(=O)N(C(=O)c3ccccc3)[C@@H]2c2ccc(OC)cc2)cc1	nt	nt	4	nt	nt	nt
CCC(=O)Nc1ccc2c(c1)C(=O)c1ccccc1C2=O	-13	nt	5	13	69*	147
COc1ccc(OC)c2sc(NNC(=O)COc3ccccc3)nc12	21	0	-1	-21	79*	102
C[C@@H](/C=C/C(=O)OC(C)(C)C)Sc1ccc(C(C)(C)C)cc1	nt	nt	-1	nt	nt	nt
Cn1c(=O)c2c(ncn2CC(=O)N/N=C/C=C/c2ccccc2[N+](=O)[O-])n(C)c1=O	nt	-27	nt	nt	61*	100
CCOc1cc(C2NN=C(c3ccccc3)S2)ccc1OCc1ccccc1Cl (configuration not stated)	-57	nt	2	57	23	108
C=CCNc1cccc2c1S(=O)(=O)N[C@H](CC(C)C)CO2	nt	nt	2	nt	nt	nt
CC1(C)O[C@@H]1COc1c2ccoc2cc2oc(=O)ccc12	0	-9	0	0	70*	94
CSc1ncccc1C(=O)Nc1nnc(C2CC2)s1	-6	4	-2	6	61*	98
CN1/C(=C\C=Nc2ccc3ccccc3c2)C(C)(C)c2ccccc21	nt	nt	nt	17	55*	107
O=C(NCCc1ccccc1)C1CCCN(c2cnccn2)C1 (configuration not stated)	-6	0	0	6	64*	94
N#Cc1c(NC(=O)c2ccc(Cn3cc(Br)cn3)o2)sc2c1CCCCCC2	14	-21	-2	-14	70*	81
COc1ccc(Br)cc1/C=C/C(=O)Nc1c(C)cccc1C	-62	nt	-4	62	5	98
CCc1nc2oc3ccccc3c(=O)c2c(=O)n1-c1ccc(C)cc1	nt	12	4	nt	64*	116
COc1ccc(N2C(=O)CN=C2Nc2nc(C)cc(C)n2)cc1	nt	-17	3	5	76*	106
